Assay results as given in ChEMBL document CHEMBL1125755, “Synthesis and structure-activity relationships of benzo[b]thienylallylamine antimycotics” (1991).
Values after ≈ are worked out from the molar mass of the structure shown.

Assays:
[1] = test system: Sporothrix schenckii; test: Evaluated in vitro for the minimum inhibitory concentration against Sporothrix schenckii.
[2] = test system: Candida albicans; test: Evaluated in vitro for the minimum inhibitory concentration against Candida albicans 124; type: functional
Procedure, shortened: (§1)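 Yeast tube dilution in malt extract broth (pH 4.8), with compounds in DMSO serially diluted in the medium. Inoculum was blastospores from about 30-h shaken cultures in yeast nitrogen base at 37 °C. Growth was read after 48 h at 30 °C. MIC was the lowest concentration without macroscopically visible growth.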

[3] = test system: Trichophyton benhamiae; test: Evaluated in vitro for the minimum inhibitory concentration against Trichophyton mentagrophytes; type: functional, Arthroderma benhamiae
Procedure, shortened: (§2)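 Dermatophytes were tested in glass tubes of Sabouraud's dextrose broth (pH 6.5) against DMSO-dissolved compounds serially diluted in the medium. Inoculum was taken by spatula from 21-day Kimming agar cultures grown at 30 °C. Incubation was 7 days at 30 °C. MIC was the lowest concentration showing no macroscopic fungal growth.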

[4] = test system: Aspergillus fumigatus; test: Evaluated in vitro for the minimum inhibitory concentration against Aspergillus fumigatus.
[5] = test system: Candida parapsilosis; test: Evaluated in vitro for the minimum inhibitory concentration against Candida parapsilosis 39.; type: functional; details: Lodderomyces parapsilosis
Procedure, shortened: as §1

[6] = test system: Microsporum canis; test: Evaluated in vitro for the minimum inhibitory concentration against Microsporum canis.; type: functional
Procedure, shortened: as §2

[7] = test system: Sporothrix schenckii; test: In vitro minimum inhibitory concentration which is the lowest concentration at which no signs of fungal growth were detected against Sporothrix schenckii
[8] = test system: Trichophyton benhamiae; test: In vitro minimum inhibitory concentration which is the lowest concentration at which no signs of fungal growth were detected against Trichophyton mentagrophytes.; type: functional, Arthroderma benhamiae
Procedure, shortened: as §2

[9] = test system: Candida parapsilosis; test: In vitro minimum inhibitory concentration which is the lowest concentration at which no signs of fungal growth were detected against Candida parapsilosis 39.; type: functional; details: Lodderomyces parapsilosis
Procedure, shortened: as §1

[10] = test system: Aspergillus fumigatus; test: In vitro minimum inhibitory concentration which is the lowest concentration at which no signs of fungal growth were detected against Aspergillus fumigatus.
[11] = test system: Microsporum canis; test: In vitro minimum inhibitory concentration which is the lowest concentration at which no signs of fungal growth were detected against Microsporum canis.; type: functional
Procedure, shortened: as §2

[12] = test system: Candida albicans; test: In vitro minimum inhibitory concentration which is the lowest concentration at which no signs of fungal growth were detected against Candida albicans 124; type: functional
Procedure, shortened: as §1

[13] = test system: Candida albicans; test: In vitro minimum inhibitory concentration at which no signs of fungal growth were detected against clinically isolated strains of Candida albicans.; type: functional
Procedure, shortened: as §1

[14] = test system: Aspergillus fumigatus; test: In vitro minimum inhibitory concentration at which no signs of fungal growth were detected against laboratory adapted strains of Aspergillus fumigatus.; type: functional
Procedure, shortened: (§3)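 Inoculum of filamentous fungi harvested from 21-day-old Kimming agar cultures grown at 30 °C. Broth dilution in glass tubes with Sabouraud's dextrose broth (pH 6.5); compounds dissolved in DMSO and serially diluted in medium. Incubation at 30 °C, read after 72 h. MIC taken as the lowest concentration with no macroscopically visible growth.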

[15] = test system: Arthrodermataceae; test: In vitro minimum inhibitory concentration at which no signs of fungal growth were detected against laboratory adapted strains of dermatophytes.; type: functional
Procedure, shortened: (§4)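 Sabouraud's dextrose broth (pH 6.5) in glass tubes; compounds dissolved in DMSO and serially diluted with medium. Incubated at 30 °C and read after 7 days. MIC is the lowest concentration with no macroscopically visible fungal growth.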

[16] = test system: Scopulariopsis brevicaulis; test: In vitro minimum inhibitory concentration at which no signs of fungal growth were detected against laboratory adapted strains of Scopulariopsis brevicaulis.; type: functional
Procedure, shortened: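 Inoculum of this mould harvested from 21-day-old Kimming agar cultures grown at 30 °C. Compounds dissolved in DMSO and serially diluted in broth in glass tubes. Incubated at 30 °C and read after 72 h. MIC is the lowest concentration with no macroscopically detectable growth.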

[17] = test system: Candida parapsilosis; test: In vitro minimum inhibitory concentration at which no signs of fungal growth were detected against laboratory adapted strains of Candida parapsilosis.; type: functional; details: Lodderomyces parapsilosis
Procedure, shortened: (§5)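 Yeast blastospores taken from shaken cultures about 30 h old, grown at 37 °C in yeast nitrogen base. Tube dilution used malt extract broth (pH 4.8); compounds were dissolved in DMSO and serially diluted in medium. Incubated at 30 °C and read after 48 h. MIC is the lowest concentration with no macroscopic growth.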

[18] = test system: Aspergillus niger; test: In vitro minimum inhibitory concentration at which no signs of fungal growth were detected against laboratory adapted strains of Aspergillus niger.; type: functional
Procedure, shortened: as §3

[19] = test system: Nakaseomyces glabratus; test: In vitro minimum inhibitory concentration at which no signs of fungal growth were detected against laboratory adapted strains of Torulopsis glabrata; type: functional
Procedure, shortened: as §5

[20] = test system: Candida albicans; test: In vitro minimum inhibitory concentration at which no signs of fungal growth were detected against laboratory adapted strains of Candida albicans.; type: functional
Procedure, shortened: as §5

[21] = test system: Arthrodermataceae; test: In vitro minimum inhibitory concentration at which no signs of fungal growth were detected against clinically isolated strains of dermatophytes.; type: functional
Procedure, shortened: as §2

[22] = test system: Sporothrix schenckii; test: In vitro minimum inhibitory concentration at which no signs of fungal growth were detected against laboratory adapted strains of Sporothrix schenck ii; type: functional
Procedure, shortened: as §4

| MIC [1] | MIC [2] | MIC [3] | MIC [4] | MIC [5] | MIC [6] | MIC [9] | SMILES | further results |
| --- | --- | --- | --- | --- | --- | --- | --- | --- |
| > 200 µg/mL | 6.25 µg/mL | 0.02 µg/mL | 6.25 µg/mL | 0.8 µg/mL | 0.1 µg/mL |  | CSc1csc2c(CN(C)C/C=C/C#CC(C)(C)C)cccc12.Cl |  |
|  |  |  |  |  |  | 0.4 µg/mL (≈ 1.23 µM) | CN(C/C=C/C#CC(C)(C)C)Cc1cccc2c(C=O)csc12 | MIC [7]: 1.56 µg/mL (≈ 4.79 µM); MIC [8]: 0.05 µg/mL (≈ 0.154 µM); MIC [10]: 0.4 µg/mL (≈ 1.23 µM); MIC [11]: 0.02 µg/mL (≈ 0.0614 µM); MIC [12]: 6.25 µg/mL (≈ 19.2 µM) |
|  |  |  |  |  |  | 0.2 µg/mL | CN(C/C=C/C#CC(C)(C)C)Cc1cccc2c(C#N)csc12.Cl | MIC [7]: 0.4 µg/mL; MIC [8]: 0.02 µg/mL; MIC [10]: 3.13 µg/mL; MIC [11]: 0.01 µg/mL; MIC [12]: 3.13 µg/mL |
| 50 µg/mL | 3.13 µg/mL | 0.05 µg/mL | 12.5 µg/mL | 1.56 µg/mL | 0.1 µg/mL |  | CN(C/C=C/C#CC(C)(C)C)Cc1cccc2c(C(F)(F)F)csc12.Cl |  |
| 0.1 µg/mL | 3.13 µg/mL | 0.006 µg/mL | 0.4 µg/mL | 0.4 µg/mL | 0.006 µg/mL |  | Cc1csc2c(CN(C)C/C=C/C#CC(C)(C)C)cccc12.Cl |  |

Further lines, the compound ahead of its results:

| SMILES | MIC [1] | MIC [2] | MIC [3] | MIC [4] | MIC [5] | MIC [6] | MIC [9] | further results |
| --- | --- | --- | --- | --- | --- | --- | --- | --- |
| CN(C/C=C/C#CC(C)(C)C)Cc1ccc(Cl)c2ccsc12.Cl | > 200 µg/mL | 100 µg/mL | 0.1 µg/mL | > 200 µg/mL | 0.8 µg/mL | 0.4 µg/mL |  |  |
| CN(C/C=C/C#CC(C)(C)C)Cc1cccc2cc(Cl)sc12.Cl | > 100 µg/mL | > 100 µg/mL | 0.01 µg/mL | > 100 µg/mL | 0.8 µg/mL | 0.01 µg/mL |  |  |
| CN(C/C=C/C#CC(C)(C)C)Cc1cccc2ccccc12 [TERBINAFINE] |  |  |  |  |  |  | 0.8 µg/mL (≈ 2.75 µM) | MIC [7]: 0.8 µg/mL (≈ 2.75 µM); MIC [8]: 0.003 µg/mL (≈ 0.0103 µM); MIC [13]: 100 µg/mL (≈ 343 µM); MIC [14]: 1.56 µg/mL (≈ 5.35 µM); MIC [15]: 0.006 µg/mL (≈ 0.0206 µM); MIC [16]: 0.8 µg/mL (≈ 2.75 µM); MIC [17]: 0.8 µg/mL (≈ 2.75 µM); MIC [18]: 0.02 µg/mL (≈ 0.0686 µM); MIC [10]: 0.4 µg/mL (≈ 1.37 µM); MIC [19]: > 100 µg/mL; MIC [20]: 50 µg/mL (≈ 172 µM); MIC [21]: 0.01 µg/mL (≈ 0.0343 µM); MIC [11]: 0.006 µg/mL (≈ 0.0206 µM); MIC [12]: 25 µg/mL (≈ 85.8 µM); MIC [22]: 0.4 µg/mL (≈ 1.37 µM) |
| CN(C/C=C/C#CC(C)(C)C)Cc1cccc2sccc12.Cl | 0.8 µg/mL | 50 µg/mL | 0.006 µg/mL | 0.4 µg/mL | 1.56 µg/mL | 0.01 µg/mL |  |  |
| CN(C/C=C/C#CC(C)(C)C)Cc1cccc2cc(F)sc12.Cl | 3.13 µg/mL | 25 µg/mL | 0.006 µg/mL | 0.05 µg/mL |  | 0.01 µg/mL | 6.25 µg/mL |  |
| CN(C/C=C/C#CC(C)(C)C)Cc1cccc2ccsc12.Cl | 0.1 µg/mL | 25 µg/mL | 0.006 µg/mL | 0.2 µg/mL | 0.8 µg/mL | 0.01 µg/mL |  |  |
